# Experimental data from ChEMBL document CHEMBL1122181 (J Med Chem, 1982).
# Activity calls are given as the source filed them. The calls are words filed in the database; no cut-off is given here.
# Legend:
# [1] = test system: Mus musculus; assay: Analgesic activity was determined by tail flick assay after subcutaneous administration in mice; type: functional; conditions: sc
# Summary of the method: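 Tail-flick method; compound given subcutaneously in normal saline. Potency derived by probit analysis, reported with 95% confidence limits.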
# [2] = test system: Mus musculus; assay: Analgesic activity was determined by writhing test after subcutaneous administration in mice; type: functional; conditions: sc
# Summary of the method: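 Phenylquinone-induced writhing; compound given subcutaneously in distilled water. Potency derived by probit analysis, reported with 95% confidence limits.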
# [3] = test system: Mus musculus; assay: Analgesic activity was determined by tail flick assay after subcutaneous administration in mice; Inactive; type: functional, organism-based
SMILES,ED50 [1],ED50 [2],ED50 [3]
CN1CCC23CCCCC2C1Cc1ccc(OC(C)(C)C)cc13 (configuration not stated),5.81 mg/kg,5 mg/kg,
CN1CC[C@]23CCCC[C@H]2[C@H]1Cc1ccc(O)cc13 [LEVORPHANOL],1.3 mg/kg,0.1 mg/kg,
CN1CCC23c4c5ccc(OC(C)(C)C)c4O[C@H]2[C@@H](O)C=CC3C1C5 (some centres not stated),,26.8 mg/kg,inactive
COc1ccc2c3c1O[C@H]1[C@@H](O)C=C[C@H]4[C@@H](C2)N(C)CC[C@@]341 [CODEINE],39 mg/kg,2.3 mg/kg,
CN1CC[C@]23c4c5ccc(O)c4O[C@H]2[C@@H](O)C=C[C@H]3[C@H]1C5 [MORPHINE],4.06 mg/kg,0.46 mg/kg,
COc1ccc2c(c1)C13CCCCC1C(C2)N(C)CC3 (stereo not drawn) [RACEMETHORPHAN],6.78 mg/kg,0.64 mg/kg,
